Source: ChEMBL document CHEMBL1156912, “Subtlety of the structure-affinity and structure-efficacy relationships around a nonpeptide oxytocin receptor agonist” (J Med Chem, 2010)
Activity calls are given as the source filed them. No cut-off for these calls is given here.

Key:
[1] = target: T1, Oxytocin receptor (Homo sapiens, UniProt P30559); test: Displacement of [3H]AVP from human oxytocin receptor expressed in CHO cells; type: cell-based
T1 sequence (P30559 whole entry): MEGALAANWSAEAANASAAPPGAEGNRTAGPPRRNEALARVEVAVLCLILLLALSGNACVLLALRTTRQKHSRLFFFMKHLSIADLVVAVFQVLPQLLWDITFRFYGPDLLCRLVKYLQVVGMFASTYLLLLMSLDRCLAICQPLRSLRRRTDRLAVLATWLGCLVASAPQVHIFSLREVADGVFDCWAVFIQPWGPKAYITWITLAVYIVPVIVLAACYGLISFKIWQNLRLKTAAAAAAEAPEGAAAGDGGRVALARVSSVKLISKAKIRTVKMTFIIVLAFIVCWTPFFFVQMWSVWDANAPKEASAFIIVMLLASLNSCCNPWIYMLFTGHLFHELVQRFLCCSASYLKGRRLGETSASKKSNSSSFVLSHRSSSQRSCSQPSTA
Procedure, shortened: (§1)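 Membranes came from CHO cells stably expressing the human receptor; OT-R and V1a-R cells were treated overnight with 5 mM butyrate. Membrane protein was 10–15 μg (OT, V1a) or 5 μg (V2), incubated 30 min at 30 °C in 50 mM Tris-HCl, 5 mM MgCl2, 1 mg/mL BSA, pH 7.4, with 1–2 nM [3H]AVP and competitor 0.1 pM–100 μM. Nonspecific binding: 10 μM AVP. Filtration, then Ki via Cheng–Prusoff. Mean ± SEM of ≥3 experiments in triplicate.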

[2] = target: T2, Oxytocin receptor (Homo sapiens) (UniProt P30559); test: Activity at human oxytocin receptor expressed in CHO cells assessed as inhibition of agonist-induced inositol phosphate accumulation; type: functional, cell-based
T2 sequence (whole entry): T1 sequence (P30559 whole entry)

[3] = target: T3, Vasopressin V1a receptor (Homo sapiens, UniProt P37288); test: Displacement of [3H]AVP from human vasopressin V1a receptor expressed in CHO cells; type: cell-based; procedure, shortened: as §1
Target sequence in this assay (P37288 whole entry): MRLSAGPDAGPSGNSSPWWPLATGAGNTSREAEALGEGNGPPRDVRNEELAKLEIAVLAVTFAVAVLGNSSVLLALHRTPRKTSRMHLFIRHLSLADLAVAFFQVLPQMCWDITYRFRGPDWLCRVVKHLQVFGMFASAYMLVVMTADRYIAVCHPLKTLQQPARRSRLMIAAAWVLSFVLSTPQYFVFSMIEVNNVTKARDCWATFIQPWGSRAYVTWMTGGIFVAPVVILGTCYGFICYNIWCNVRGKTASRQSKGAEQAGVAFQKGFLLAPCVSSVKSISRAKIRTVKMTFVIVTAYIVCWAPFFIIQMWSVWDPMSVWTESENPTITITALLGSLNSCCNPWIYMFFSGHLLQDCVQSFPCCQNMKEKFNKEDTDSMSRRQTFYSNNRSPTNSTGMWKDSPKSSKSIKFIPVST

[4] = target: T3, Vasopressin V1a receptor; test: Activity at human vasopressin V1a receptor expressed in CHO cells assessed as inositol phosphate accumulation at 1 uM; type: functional, cell-based
Procedure, shortened: (§2)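 Human V1a-expressing CHO cells, 80000 cells/well, exposed to ligand for 30 min at 37 °C. IP1 was measured by HTRF IP-One. EC50 (K_act) from the dose–response curve. Emax is relative to the 1 μM AVP maximum. Weak responses are reported as % of AVP maximum at 1 μM ligand.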
Target sequence in this assay (P37288 whole entry, looked up): as the sequence (P37288 whole entry) above

[5] = target: T3, Vasopressin V1a receptor; test: Activity at human vasopressin V1a receptor expressed in CHO cells assessed as inhibition of agonist-induced inositol phosphate accumulation; type: functional, cell-based
Procedure, shortened: (§3)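 Human V1a receptor in stably transfected CHO cells, seeded at 80000 cells/well overnight. Cells were preincubated 10 min at 37 °C with ligand (10 fM–100 μM, ≤1% final DMSO), then challenged with 2 nM AVP for 30 min. IP1 was read by IP-One HTRF. K_inact was derived by Cheng–Prusoff-type correction using AVP K_act 1.20 nM. Fixed-concentration lines are % inhibition, n = 2.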
Target sequence in this assay (P37288 whole entry, looked up): as the sequence (P37288 whole entry) above

[6] = target: T4, Vasopressin V2 receptor (Homo sapiens, UniProt P30518); test: Displacement of [3H]AVP from human vasopressin V2 receptor expressed in CHO cells; type: cell-based; procedure, shortened: as §1
T4 sequence (P30518 whole entry): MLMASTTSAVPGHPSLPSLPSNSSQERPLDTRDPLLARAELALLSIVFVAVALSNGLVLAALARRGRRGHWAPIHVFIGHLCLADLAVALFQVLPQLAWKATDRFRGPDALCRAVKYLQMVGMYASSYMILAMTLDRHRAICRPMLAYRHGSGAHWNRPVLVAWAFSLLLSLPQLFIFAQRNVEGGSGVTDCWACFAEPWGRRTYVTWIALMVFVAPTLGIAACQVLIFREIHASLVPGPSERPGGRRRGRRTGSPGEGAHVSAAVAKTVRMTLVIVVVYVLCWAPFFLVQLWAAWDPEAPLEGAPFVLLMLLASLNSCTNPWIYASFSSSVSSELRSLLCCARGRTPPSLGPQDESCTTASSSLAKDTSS

[7] = target: T4, Vasopressin V2 receptor; test: Activity at human vasopressin V2 receptor expressed in CHO cells assessed as cAMP accumulation at 1 uM; type: functional, cell-based
Procedure, shortened: (§4)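 V2-R agonism in CHO cells at 1000 cells/well, stimulated 30 min at 37 °C in D-MEM containing 0.1 mM Ro-20-1724 and 1 mg/mL BSA. cAMP was read by cAMP dynamic 2 HTRF. K_act from the sigmoidal fit. Emax is % of the 0.1 μM AVP response. Single-concentration values are % of AVP maximum.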

[8] = target: T4, Vasopressin V2 receptor; test: Activity at human vasopressin V2 receptor expressed in CHO cells assessed as inhibition of agonist-induced cAMP accumulation; type: functional, cell-based
[9] = target: T2, Oxytocin receptor (Homo sapiens); test: Activity at human oxytocin receptor expressed in CHO cells assessed as inositol phosphate accumulation up to 10 uM; type: functional, cell-based
Procedure, shortened: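 CHO cells stably expressing human OT receptor, seeded 80000 cells/well overnight at 37 °C. Ligands 10 fM to 100 μM (≤1% DMSO) in IP-One stimulation buffer, 30 min at 37 °C with 5% CO₂. IP₁ read by HTRF at 665/620 nm. EC50 (K_act) from sigmoidal curves; Emax as % of 1 μM OT maximum. Triplicate wells, ≥3 experiments.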

[10] = target: T2, Oxytocin receptor (Homo sapiens); test: Activity at human oxytocin receptor expressed in CHO cells assessed as inositol phosphate accumulation at 1 uM; type: functional, cell-based
Procedure, shortened: (§5)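 Agonist mode on CHO cells stably expressing human OT receptor: 30 min at 37 °C with ligand, 10 fM–100 μM, ≤1% final DMSO. IP1 accumulation was read by IP-One HTRF, ΔF from the 665/620 ratio. K_act is the EC50 from the sigmoidal fit. Emax is % of the 1 μM OT maximal response. Single-concentration lines are % of OT maximum, n = 2. Mean of ≥3 experiments in triplicate.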

[11] = target: T1, Oxytocin receptor; test: Activity at human oxytocin receptor expressed in CHO cells by NFAT-luciferase gene reporter assay; type: cell-based
[12] = target: T3, Vasopressin V1a receptor; test: Activity at human vasopressin V1a receptor expressed in CHO cells by NFAT-luciferase gene reporter assay; type: cell-based
[13] = target: T3, Vasopressin V1a receptor; test: Activity at human vasopressin V1a receptor expressed in CHO cells assessed as inhibition of agonist-induced inositol phosphate accumulation at 1 uM; type: functional, cell-based; design: scale not given: the % may be the effect or the level left; procedure, shortened: as §3
Target sequence in this assay (P37288 whole entry, looked up): as the sequence (P37288 whole entry) above

[14] = target: T4, Vasopressin V2 receptor; test: Activity at human vasopressin V2 receptor expressed in CHO cells by cAMP dynamic 2 assay
[15] = target: T2, Oxytocin receptor (Homo sapiens); test: Activity at human oxytocin receptor expressed in CHO cells assessed as inositol phosphate accumulation; type: functional, cell-based; procedure, shortened: as §5
[16] = target: T2, Oxytocin receptor (Homo sapiens); test: Activity at human oxytocin receptor expressed in CHO cells assessed as inhibition of agonist-induced inositol phosphate accumulation at 10 uM; type: functional, cell-based; design: scale not given: the % may be the effect or the level left
[17] = target: T4, Vasopressin V2 receptor; test: Activity at human vasopressin V2 receptor expressed in CHO cells assessed as inhibition of agonist-induced cAMP accumulation at 10 uM; type: functional, cell-based
[18] = target: T2, Oxytocin receptor (Homo sapiens); test: Activity at human oxytocin receptor expressed in CHO cells assessed as inositol phosphate accumulation up to 100 uM; type: functional, cell-based; procedure, shortened: as §5
[19] = target: T3, Vasopressin V1a receptor; test: Activity at human vasopressin V1a receptor expressed in CHO cells assessed as inositol phosphate accumulation; type: functional, cell-based; procedure, shortened: as §2
Target sequence in this assay (P37288 whole entry, looked up): as the sequence (P37288 whole entry) above

[20] = target: T4, Vasopressin V2 receptor; test: Activity at human vasopressin V2 receptor expressed in CHO cells assessed as cAMP accumulation; type: functional, cell-based; procedure, shortened: as §4
[21] = target: T2, Oxytocin receptor (Homo sapiens); test: Activity at human oxytocin receptor expressed in CHO cells assessed as inhibition of agonist-induced inositol phosphate accumulation at 1 uM; type: functional, cell-based; design: scale not given: the % may be the effect or the level left
[22] = target: T4, Vasopressin V2 receptor; test: Activity at human vasopressin V2 receptor expressed in CHO cells assessed as inhibition of agonist-induced cAMP accumulation at 1 uM; type: functional, cell-based

Structure (SMILES) | Ki ([1]; read-out: Ki) | Kinact [2] | Ki ([3]; read-out: Ki) | Activity [4] | Kinact [5] | Ki ([6]; read-out: Ki) | Activity [7] | Kinact [8] | Activity [13] | Activity [16] | Emax [7] | Activity [21] | Activity [22] | also measured
Cc1cc(C(=O)N2Cc3cnn(C)c3Nc3ccccc32)ccc1NC(=O)c1ccccc1-c1ccccc1 | 0.111 µM | 557 nM | 0.037 µM | inactive | 412 nM | 0.0064 µM | inactive | 1.1 nM | – | – | – | – | – | Activity [9]: inactive
COc1cc(OC2CCN(C(C)=O)CC2)ccc1C(=O)N1CCC(N2C(=O)OCc3ccccc32)CC1 | – | – | – | inactive | – | – | inactive | inactive | 18% | – | – | – | – | Ki ([1]; cho): Not Active; Activity [10]: inactive; EC50 [11]: 0.0046 µM; Ki ([3]; cho): Not Active; Ki ([6]; cho): Not Active; EC50 [12]: 3.2 µM; EC50 [14]: 37 µM
Cc1cc(C(=O)N2Cc3cccn3Cc3ccccc32)ccc1CNC(=O)N1CCC[C@H]1C(=S)N1CCCN(C)CC1 | 2.5 µM | – | > 1 µM | inactive | 754 nM | 3.4 µM | – | – | – | 11% | 9% | – | – | Kact [15]: 110 µM; Emax [10]: 50.6%; Inhibition [17]: 43%; Activity [18]: inactive
Cc1cc(C(=O)N2Cc3cnn(C)c3Nc3ccccc32)ccc1CNC(=O)N1CCC[C@H]1C(=S)N1CCCN(C)CC1 | 0.147 µM | – | 0.33 µM | – | 271 nM | > 1 µM | – | – | – | – | 84% | 16% | inactive | Kact [15]: 0.667 µM; Emax [10]: 58%; Activity [19]: inactive; Kact [20]: 599 nM; Activity [12]: inactive
Cc1cc(C(=O)N2CCC(N3C(=O)OCc4ccccc43)CC2)ccc1CNC(=O)N1CCC[C@H]1C(=S)N1CCCN(C)CC1 | 0.245 µM | 383 nM | > 5 µM | inactive | – | – | inactive | – | inactive | – | – | – | inactive | Activity [9]: inactive
Cc1cc(C(=O)N2Cc3cnn(C)c3Nc3ccccc32)ccc1CNC(=O)N1CCCC1 | > 1 µM | – | 0.167 µM | inactive | 187 nM | > 1 µM | – | – | – | inactive | 20% | 37% | – | Kinact [22]: inactive
O=C(Nc1ccc(C(=O)N2CCCCc3ccccc32)cc1)c1ccccc1-c1ccccc1 | 0.109 µM | 171 nM | 0.00274 µM | inactive | 63 nM | 0.00057 µM | inactive | 0.096 nM | – | – | – | – | – | Activity [10]: inactive; EC50 [11]: 0.063 µM; EC50 [12]: 0.014 µM; EC50 [14]: 0.0076 µM
Cc1cc(C(=O)N2Cc3cnn(C)c3Nc3ccccc32)ccc1CNC(=O)N(C)C | > 5 µM | – | 0.17 µM | inactive | 134 nM | > 1 µM | – | – | – | inactive | 16% | 30% | – | –
CC(=O)NCc1ccc(C(=O)N2Cc3cnn(C)c3Nc3ccccc32)cc1C | > 5 µM | – | > 5 µM | inactive | – | – | – | – | 27% | inactive | – | inactive | – | –
Cc1ccn(-c2ccc(C(=O)N3Cc4cnn(C)c4Nc4ccccc43)cc2C)n1 | 0.0278 µM | 14.8 nM | 0.018 µM | inactive | 32.5 nM | 0.913 µM | inactive | 253 nM | – | – | – | – | – | –
Cc1ccn(-c2ccc(C(=O)N3Cc4cccn4Cc4ccccc43)c(Cl)c2)n1 | 0.199 µM | 488 nM | 0.344 µM | inactive | – | 0.05 µM | – | – | 33% | – | 75% | – | inactive | Activity [10]: inactive; EC50 [11]: 0.125 µM; Kact [20]: 9.5 nM; EC50 [12]: 0.465 µM; EC50 [14]: 0.0399 µM
Cc1ccn(-c2ccc(C(=O)N3Cc4cnn(C)c4Nc4ccccc43)c(Cl)c2)n1 | 0.017 µM | 69 nM | 0.027 µM | inactive | 13 nM | 0.029 µM | – | – | – | – | 94% | – | inactive | Activity [15]: inactive; Kact [20]: 8.4 nM
